High-throughput results: PubChem, several laboratories
This is a sample that favours compounds with a hit; in the whole collection about 3.4% have one here.
TMEM16A inh: mouse TMEM16A channel inhibition, primary screen. AID 588511. HEK293 TMEM16A/YFP iodide influx fluorescence, ionomycin. hit rate 1.2% among 310,000. normalized B-score (activity score, 25-100; higher = stronger inhibition) at 10 µM. Q8BHY3;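 active = ratio plate-corrected score three or more library SD toward inhibition, starting fluorescence score within five deviations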;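 note: score derived from kinetic fluorescence span divided by baseline fluorescence per well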
TMEM16A act: activates or potentiates the mouse TMEM16A chloride channel | Q8BHY3 | HEK293 TMEM16A/YFP-H148Q/I152L, iodide quench fluorescence; hits give low values | B-score at 10 µM | hit rate 0.3% among 340,000;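 active = fluorescence-ratio B-score plate-corrected deviation score at least 3 library SD below zero, with starting fluorescence score within 5 deviations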;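 note: channel opened by trigger with iodide after compound preincubation; score built on the fluorescence ratio of max minus min over baseline; more negative score means more quench and so TMEM16A activation or potentiation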
MC4R ag barr: human MC4R agonism via beta-arrestin; activation, % at 8.9 µM; AID 540308; U2OS MC4R beta-arrestin complementation, luminescence; percent of melanotan II response, DMSO zero; hit rate 0.98% among 360,000; P32245;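 active = activation above a per-plate cutoff, the mean activation of sample wells on that plate plus 3 SD, cut at about 8% in these data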
Target sequence (P32245 whole entry, looked up): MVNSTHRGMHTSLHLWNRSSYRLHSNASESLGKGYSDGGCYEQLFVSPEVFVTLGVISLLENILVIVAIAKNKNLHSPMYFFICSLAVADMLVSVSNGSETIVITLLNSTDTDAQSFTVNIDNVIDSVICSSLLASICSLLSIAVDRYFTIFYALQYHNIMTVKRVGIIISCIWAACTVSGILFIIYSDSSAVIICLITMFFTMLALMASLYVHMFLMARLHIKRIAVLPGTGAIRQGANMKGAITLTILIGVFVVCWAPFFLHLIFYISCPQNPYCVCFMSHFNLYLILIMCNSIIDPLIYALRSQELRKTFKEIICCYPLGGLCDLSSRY
m5-HT2A agonist: mouse HTR2A agonism via beta-arrestin recruitment; P35363; hit rate 0.66% among 360,000; activation, % at 7.6 µM; CHO-K1 mHTR2A beta-arrestin complementation, luminescence; percent of 30 µM serotonin response; AID 624169;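 active = activation above a run cutoff, the mean activation of all tested compounds plus 3 SD, cut at about 14% in these data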
MC4R antag cAMP: antagonists of human melanocortin 4 receptor (MC4R). MC4R-expressing cells, MTII-stimulated cAMP, LANCE TR-FRET. inhibition, % at 6.5 µM. hit rate 0.48% among 360,000. AID 540295;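 active = inhibition above its plate's cutoff, the mean of tested wells on that plate plus 3 SD, cut at about 29% in these data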
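System: U2OS cells stably expressing human melanocortin 4 receptor (MC4R). Reagent: Melanotan II challenge after compound preincubation. Doses: 6.5 µM. Times: 30-min compound, 1-h challenge, 1-h detection, room temperature. Measured by: TR-FRET with Eu-cAMP and labeled anti-cAMP, 671 nm. Replicates: singlicate.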
MIN6 prolif: MIN6 beta-cell proliferation induction; MIN6 cells proliferation, ATPlite luminescence, 48 h; cells starved in 0.2% serum; 100% = growth in 10% serum; proliferation, % at 10 µM; hit rate 0.29% among 330,000;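 active = compounds whose signal lies at least 3.5 SD above the mean of all wells on their plate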
MC4R barr conf: human MC4R beta-arrestin agonism confirmation; hit rate 31% among 2,400; activation, % at 8.9 µM; shares compounds with MC4R ag barr; U2OS MC4R beta-arrestin recruitment, luminescence; scaled DMSO 0%, Melanotan II 100%;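 active = mean activation across replicates above the hit cutoff set in the earlier primary screen, cut at about 8% in these data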
MOR DOR agonist: activates mu-delta opioid heterodimer, MC4R agonist counter-screen; shares compounds with MC4R ag barr; U2OS PathHunter beta-arrestin, beta-gal luminescence; percent of deltorphin B response, DMSO zero; activation, % at 9.2 µM; hit rate 5.8% among 2,400; AID 602194;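 active = mean activation across replicates exceeds the hit threshold derived in the earlier primary screen, cut at about 18% in these data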
Numbers stand for hits; 0 = inactive; - = not tested or not shown.

SMILES | TMEM16A inh | TMEM16A act | MC4R ag barr | m5-HT2A agonist | MC4R antag cAMP | MIN6 prolif | MC4R barr conf | MOR DOR agonist
CC(OC(=O)CNC(=O)c1ccc(Cl)cc1)C(=O)NC1CCCCC1C (centres undefined) | 0 | 0 | 0 | 0 | 0 | 0 | - | -
COc1ccc(C2C(CC(=O)O)=C(O)C(=O)N2c2ccccc2)cc1 (centres undefined) | 0 | 0 | 0 | 0 | 0 | 0 | - | -
CN1CCN(C(c2ccc(Cl)cc2)c2cc(Cl)c3cccnc3c2O)CC1 (centres undefined) | 0 | 0 | 0 | 0 | 0 | 0 | - | -
O=C1c2cccnc2C(=O)N1Cc1ccc(S(=O)(=O)N2CCN(c3ccc(Cl)cc3)CC2)cc1 | 0 | 0 | 11 | 0 | 0 | 0 | 0 | 0
CCOC(=O)[C@]12CCCC=C1N(CCc1ccc(OC)c(OC)c1)C(=O)[C@H](CC(=O)N1CCSCC1)C2 | - | - | - | 0 | - | - | - | -
C/C=C(/C)C(=O)OC1CC(C)(C)C[C@H]2C3=CC[C@@H]4[C@@]5(C)CCC(O[C@@H]6O[C@@H](C(=O)O)[C@@H](O)C(O[C@@H]7OC[C@H](O)[C@@H](O)[C@@H]7O[C@@H]7OC(CO)C(O)[C@@H](O)[C@@H]7O)C6O[C@@H]6OC(CO)C(O)C(O)C6O)[C@@](C)(CO)[C@@H]5CC[C@]4(C)[C@]3(C)CC(O)[C@@]12CO (some centres undefined) | - | -37 | 9.9 | 0 | 0 | 0 | 8.6 | 0
COC(=O)c1cc2ccccc2c(-c2c(O)ccc3ccccc23)c1O | 0 | 0 | 17 | 0 | 0 | 0 | 13 | 0
COc1cc(/C=C2\CC/C(=C\c3cc(OC)c(O)c(OC)c3)C2=O)cc(OC)c1O | 0 | 0 | 21.0 | 0 | 0 | 0 | 55.7 | 35.5
O=C(CCN1C(=O)/C(=C/c2ccccc2)SC1=S)N[C@@H](CO)Cc1ccccc1 | 0 | 0 | 18.6 | 0 | 0 | 0 | 0 | 0
CC(C(=O)N1c2ccccc2CC1C)N1CCN(S(=O)(=O)c2ccccc2F)CC1 (centres undefined) | - | 0 | 0 | 0 | 0 | 0 | - | -
CC(=O)Nc1cc(-c2cccc(N)c2)cn2c(-c3ccccc3)cnc12 | - | - | 12 | 0 | 0 | - | 0 | 0
COc1cccc(-c2cc(-c3cccnc3)nc(N)c2C#N)c1 | 0 | 0 | 0 | 0 | 0 | 0 | - | -
O=C(N/N=C/c1ccc(F)cc1)c1cc(-c2ccccn2)nc2ccccc12 | - | 0 | 16 | 0 | 0 | 0 | 0 | 0
O=C(Nc1ccc(-c2nc3c(ccc4ccccc43)o2)cc1)c1ccco1 | 0 | 0 | 15 | 0 | 0 | 0 | 0 | 0
Cc1ccc(C)c(C(=O)OCC(=O)NC(=O)NCc2ccccc2)c1 | - | - | 13 | 0 | 0 | - | 0 | 0
COC(=O)c1ccc(NC(=O)CN(c2ccc(C)cc2)S(=O)(=O)c2c(C)nn(C)c2C)cc1 | 0 | 0 | 0 | 0 | 0 | 0 | - | -
CCC(C)Sc1nc2c(cnn2-c2ccccc2)c(=O)[nH]1 (centres undefined) | 0 | 0 | 11 | 0 | 0 | 0 | 0 | 0
CC(=O)N1CCN(S(=O)(=O)c2cccc(C(=O)N3CCN(S(=O)(=O)c4c(C)c(C)cc(C)c4C)CC3)c2)CC1 | - | - | 0 | 0 | 0 | - | - | -
Cc1cc(NC(=O)COc2ccc3c(C)c(C)c(=O)oc3c2)no1 | - | - | 0 | 0 | 0 | - | - | -
COc1ccc(OCC(O)CN2CCN(c3ccc(Cl)cc3)CC2)cc1 (centres undefined) | 0 | 0 | 11 | 0 | 0 | 0 | 0 | 0
OC1(c2cccc(C(F)(F)F)c2)CCN(c2ncnc3c2[nH]c2ccc(F)cc23)CC1 | - | 0 | 9.8 | 0 | 0 | - | 0 | 0
N#C/C(=C\c1ccc[nH]1)C(=O)Nc1ccccc1Cl | 0 | 0 | 12 | 0 | 0 | 0 | 0 | 0
NC(Cc1ccc(F)cc1)c1csc(Nc2cc(Oc3ccccc3)ncn2)n1 (centres undefined) | - | - | 13 | 0 | 0 | - | 14 | 0
O=S(=O)(c1ccc2nc(-c3ccccc3)[nH]c2c1)N1CCN(c2ccc(Cl)cc2)CC1 | 0 | 0 | 11 | 0 | 0 | 0 | 0 | 0
COc1ccc(CCN2CC(C(=O)Nc3cc(F)ccc3F)CC2=O)cc1OC (centres undefined) | 0 | 0 | 0 | 0 | 0 | 0 | - | -
O=S(=O)(Nc1ccc(-c2ccccc2)cc1)c1ccccc1 | - | 0 | 14 | 0 | 0 | - | 0 | 0
Cc1[nH]n(-c2ccccc2)c(=O)c1N=Nc1ccccc1O | - | 0 | 0 | 0 | 0 | 0 | - | -
